Source: PubChem BioAssay
PostGolgi ctrl = yeast control strain growth, post-Golgi counter-screen | efflux-deficient yeast background strain, growth absorbance A615, 16 h | inhibition, % at 10 µM | hit rate 5% among 98,000 | AID 738
PostGolgi yeast = growth inhibition of a yeast mutant, post-Golgi transport screen; post-Golgi transport phenotypic cell assay; hit rate 0.9% among 98,000; inhibition, % at 10 µM;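 also: yeast cells grown in 1536-well plates; yeast grown about 18 h at 30C before absorbance read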
Ecoli WT expand = E. coli BW25113 growth inhibition, expanded screen | growth inhibition, % at 100 µM | AID 710 | hit rate 0.15% among 98,000 | OD600 absorbance;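 active = growth inhibition above about 50% at one test dose, limit read from the data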;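 also: growth measured after 20 h incubation at 37 °C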
PLAP activator = activators of human placental alkaline phosphatase. P05187. purified PLAP enzyme, luminescent substrate read-out; stronger effect = higher value. activation fold at 20 µM. hit rate 1.2% among 96,000. AID 696; in the data active = activation fold above about 2
Target sequence (P05187 whole entry, looked up): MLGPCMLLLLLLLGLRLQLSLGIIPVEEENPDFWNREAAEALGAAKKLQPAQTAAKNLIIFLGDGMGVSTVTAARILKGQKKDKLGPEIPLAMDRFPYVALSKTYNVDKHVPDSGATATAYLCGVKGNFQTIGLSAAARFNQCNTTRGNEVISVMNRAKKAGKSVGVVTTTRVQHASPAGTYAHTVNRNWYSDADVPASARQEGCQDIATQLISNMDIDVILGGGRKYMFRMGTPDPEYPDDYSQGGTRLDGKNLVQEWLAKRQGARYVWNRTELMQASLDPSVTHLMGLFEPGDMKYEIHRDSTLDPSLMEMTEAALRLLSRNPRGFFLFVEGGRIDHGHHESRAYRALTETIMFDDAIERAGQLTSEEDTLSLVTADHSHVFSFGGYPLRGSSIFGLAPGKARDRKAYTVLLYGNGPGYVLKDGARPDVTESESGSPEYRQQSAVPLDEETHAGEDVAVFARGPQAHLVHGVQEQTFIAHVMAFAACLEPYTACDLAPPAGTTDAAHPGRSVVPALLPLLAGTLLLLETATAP
tolC growth inh = growth inhibitors of E. coli BW25113 tolC mutant; AID 573; OD615; growth inhibition, % at 10 µM (by protocol); hit rate 2.2% among 65,000;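 active = growth inhibition at or above a cutoff equal to the mean over every tested compound plus 3 SD, cut at about 60% in these data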;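 also: growth measured after 20 h incubation at 37 °C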
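Test system: tolC-deleted E. coli BW25113; medium: LB with kanamycin 50 µg/mL; compound: single-point testing at 10 µM; incubation: 20 h compound exposure of bacteria at 37 °C; signal: OD at 615 nm; evaluation: growth inhibition in percent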
Starred values were filed as active, the others as inactive; x = not tested or not shown. The list is not random: actives were taken first. Their share in the collection is about 7.2%. Rule as the data show it, unless noted: active = inhibition above about 30%; inactive = the rest.

SMILES	PostGolgi ctrl	PostGolgi yeast	Ecoli WT expand	PLAP activator	tolC growth inh
Cc1cc(Nc2cccc(Cl)c2)n2ncnc2n1	x	x	x	x	-10.0
O=C(Nc1ccncc1)c1cccs1	0.3	15.0	4.0	0.9	-11.8
O=C(NCCN1CCCC1)c1ccc(CS(=O)(=O)c2c(Cl)cccc2Cl)o1	2.0	1.9	6.0	1	-3.9
O=S(=O)(Cc1ccccc1Cl)N1CCN(Cc2ccc3c(c2)OCO3)CC1	35.2*	89.3*	0.0	1.4	23.3
O=C1c2ccccc2C(=O)N1CCc1nc2ccccc2c(=O)n1CCCn1ccnc1	-3.8	-4.7	-3.0	1	-2.5
c1ccc(CC2CCN(c3nc(N4CCOCC4)nc(N4CCOCC4)n3)CC2)cc1	x	x	x	x	5.8
O=S(=O)(NCc1cc(-c2ccccc2Cl)no1)c1ccc(Cl)cc1	24.3	5.1	0.0	0.7	x
COc1cccc(C(=O)N2CCN(C(=O)c3cccc(F)c3)CC2)c1	4.6	-7.4	-3.0	x	-7.3
c1coc(CNc2nc(N3CCCCC3)nc3ccccc23)c1	8.0	40.0*	31.0	1.6	71.0*
Cc1ccc([N+](=O)[O-])cc1N=C(c1cccc(Br)c1)N1CCOCC1	33.6*	22.6	-13.0	1.2	x
Cc1ccc(-n2ncc(-c3nnc(SCC(=O)NC4CCCC4)o3)c2N)cc1C	16.0	-1.3	-1.0	1	-6.8
c1coc(Cn2c(SCc3nc4ccccc4[nH]3)nnc2-c2cccs2)c1	8.7	7.1	1.0	2.1*	19.0
COc1cc(CN(C)CCc2ccccc2)ccc1OCc1ccccc1	20.5	9.1	6.0	1.5	x
O=C(CSc1ncnc2c1oc1ccccc12)N1CCCc2ccccc21	44.2*	0.0	-30.0	1.4	63.0*
c1ccc2c(-c3c[nH]c4ccccc34)c3ccccc3nc2c1	50.0*	1.1	-10.0	0.8	x
O=S(=O)(/C=C/c1ccccc1)Nc1ccc2c(c1)OCO2	16.7	-0.9	12.0	1.2	6.8
CC(C)CC(=O)N1CCN(S(=O)(=O)c2ccc(F)cc2)CC1	39.0*	-6.2	0.0	0.9	-0.3
Cc1ccc(C(C)C)c(OCCNc2nc3c(c(=O)n(C)c(=O)n3C)n2C)c1	x	x	x	x	12.2
COc1ccc(Br)cc1/C=N/NC(=O)c1nc(-c2ccccc2)n2c1CCCCC2	36.2*	19.9	-17.0	1.9	x
COc1cccc(-c2nn(C)c3sc(C(=O)NCc4ccc(C)cc4)cc23)c1	25.4	-8.0	-17.0	1.8	x
CCCCNC(=O)C1CCCN1C(=O)Nc1cccc(OC)c1 (centres undefined)	9.0	8.1	-1.0	1.1	-19.8
O=C(NCCCn1ccnc1)c1ccc2c(c1)OCCO2	46.6*	-6.0	2.0	1	-16.8
O=c1c(C(c2nnnn2C2CCCCC2)N2CCCCC2)coc2ccc(Cl)cc12 (centres undefined)	87.4*	76.8*	4.0	1	14.7
Cc1c(Cl)ccc2c1NC(=O)[C@]21N[C@@H](Cc2ccccc2)[C@H]2C(=O)N(c3ccc(F)cc3)C(=O)[C@H]21	19.9	-9.6	-12.0	1.5	x
Cc1ccc(C(=O)Nc2ccccc2NC(=O)c2ccc(C)o2)o1	-8.6	-7.2	-1.0	1	-4.2
SMILES	PostGolgi ctrl	PostGolgi yeast	Ecoli WT expand	PLAP activator	tolC growth inh
C/C(=N/OC(=O)c1ccc(F)cc1)c1ccc(C)cc1	7.2	-4.0	3.0	0.8	x
CC(c1nnc(SCn2nnc3ccccc3c2=O)n1-c1ccc(Cl)cc1)N(C)C (centres undefined)	17.6	66.8*	8.0	1.2	6.5
CC1CCC(C(C)C)C(OC(=O)CSc2nccc(=O)[nH]2)C1 (centres undefined)	16.8	-1.1	-4.0	1.2	x
O=C(Nc1ccc(Cl)cc1)N(Cc1cccs1)Cc1cccs1	34.8*	1.5	-24.0	0.9	94.8*
Nc1sc2c(c1C(=O)NC1CCS(=O)(=O)C1)CCC2 (centres undefined)	7.1	7.9	-1.0	2.3*	-4.2
CCOC(=O)C1CCN(C(c2cc3c(C)ccc(C)c3[nH]c2=O)c2nnnn2C2CCCCC2)CC1 (centres undefined)	30.2*	5.5	-7.0	1.4	35.2
C=CCn1c(CCC(=O)Nc2ccc(C)c(Cl)c2)nnc1SCC(=O)Nc1ccccc1C	5.4	-7.3	-8.0	1.3	x
O=C(COC(=O)CCS(=O)(=O)c1ccc(Cl)cc1)NC1CCCCC1	-2.0	-8.8	-6.0	1.1	x
CCc1nc(SCc2cc(Cl)ccc2OC)n[nH]1	29.4	-1.2	8.0	2.2*	11.3
CN1C(=O)/C(=C2\SC(N3CCCCCC3)=NC2=O)c2ccccc21	42.2*	5.8	-7.0	1.4	x
CCCCNc1nc2ccccc2[nH]1	-2.3	9.9	19.0	2.7*	x
Cc1noc(C)c1S(=O)(=O)N(CCc1ccccc1)Cc1ccccc1	17.7	4.2	-1.0	1	62.7*
